This note sets out measurements from ChEMBL document CHEMBL1123253, “Design and synthesis of a potent and specific renin inhibitor with a prolonged duration of action in vivo” (J Med Chem, 1986).

The structures appear in SMILES notation. Non-standard residues stand in square brackets, D forms with d. Residues, ends and D or L forms follow the SMILES beside them. ξ: configuration not given here. *: point of attachment. Sta = CC(C)C[C@H](N)[C@@H](O)CC(=O)O; NMeH = CN[C@@H](Cc1c[nH]cn1)C(=O)O; NHCH2(2-pyridyl) = c1ccc(CN*)nc1; NMeF = CN[C@@H](Cc1ccccc1)C(=O)O; αMeF = C[C@](N)(Cc1ccccc1)C(=O)O; ξαMeF = CC(N)(Cc1ccccc1)C(=O)O; Boc = CC(C)(C)OC(=O)*

In one experiment the target is T1, Cathepsin D (Bos taurus, UniProt P80209).
T1 sequence (P80209 whole entry): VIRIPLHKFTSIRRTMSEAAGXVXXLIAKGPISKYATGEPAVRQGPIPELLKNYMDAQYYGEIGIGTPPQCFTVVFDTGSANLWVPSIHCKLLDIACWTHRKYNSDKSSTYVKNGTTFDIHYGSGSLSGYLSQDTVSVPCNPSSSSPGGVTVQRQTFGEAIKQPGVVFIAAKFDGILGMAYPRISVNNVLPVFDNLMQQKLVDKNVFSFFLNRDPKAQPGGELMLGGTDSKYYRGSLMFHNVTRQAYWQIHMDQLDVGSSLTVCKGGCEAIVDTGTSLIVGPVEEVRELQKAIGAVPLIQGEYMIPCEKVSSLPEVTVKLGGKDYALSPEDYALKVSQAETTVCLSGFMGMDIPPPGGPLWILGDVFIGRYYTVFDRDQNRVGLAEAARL
Put plainly: Inhibition of bovine cathepsin D.

The target of a further experiment is Pepsin A (Sus scrofa, UniProt P00791). Description: Inhibition of porcine pepsin. An outline of the steps:
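Porcine pepsin with porcine hemoglobin substrate in 0.02 M KCl-HCl buffer pH 2, with compounds dissolved in buffer. Incubation 25 min at 37 °C, then perchloric acid added and acid-soluble fraction absorbance read at 280 nm.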

Another experiment addresses T2, Renin (Homo sapiens, UniProt P00797).
T2 sequence (P00797 whole entry): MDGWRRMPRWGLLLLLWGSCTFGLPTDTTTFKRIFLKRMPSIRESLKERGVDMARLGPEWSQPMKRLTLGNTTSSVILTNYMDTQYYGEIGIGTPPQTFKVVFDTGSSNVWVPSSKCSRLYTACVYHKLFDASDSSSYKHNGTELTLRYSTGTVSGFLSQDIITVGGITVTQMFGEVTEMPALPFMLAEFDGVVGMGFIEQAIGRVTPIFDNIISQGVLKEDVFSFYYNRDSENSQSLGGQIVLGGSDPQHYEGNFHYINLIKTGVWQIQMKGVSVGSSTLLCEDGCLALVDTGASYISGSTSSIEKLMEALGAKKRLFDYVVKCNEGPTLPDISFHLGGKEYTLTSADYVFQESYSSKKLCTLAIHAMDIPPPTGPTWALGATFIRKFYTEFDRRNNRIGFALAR
Put plainly: Inhibition of human plasma renin. The experiment is classed as cell-free. The procedure, abridged:
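Lyophilized human plasma with 0.1% EDTA as renin source. Plasma is combined with phenylmethylsulfonyl fluoride, maleate buffer pH 6.0 and inhibitor in 1% Tween 80/water, then incubated 90 min at 37 °C. Angiotensin I measured by radioimmunoassay. Percent inhibition taken vs control tubes; IC50 estimated graphically from 3–4 concentrations on a semilog plot.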

Sequence of Pepsin A (P00791 whole entry): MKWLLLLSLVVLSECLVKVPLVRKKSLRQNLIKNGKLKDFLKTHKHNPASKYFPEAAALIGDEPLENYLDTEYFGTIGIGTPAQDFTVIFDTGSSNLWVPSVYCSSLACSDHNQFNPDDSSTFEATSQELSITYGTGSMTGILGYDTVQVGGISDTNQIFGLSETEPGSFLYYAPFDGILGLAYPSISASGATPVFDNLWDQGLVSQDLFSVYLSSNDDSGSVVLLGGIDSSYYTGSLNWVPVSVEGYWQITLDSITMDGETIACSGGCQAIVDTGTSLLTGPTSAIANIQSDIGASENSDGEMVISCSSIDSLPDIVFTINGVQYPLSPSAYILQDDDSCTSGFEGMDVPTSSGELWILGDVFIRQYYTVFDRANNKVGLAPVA

By IC50 is commonly meant the concentration that gives 50% inhibition. As to `CC[C@H](C)[C@H](NC(=O)[C@@H](C[C@H](O)[C@H](CC(C)C)NC(=O)[C@H](Cc1c[nH]cn1)N(C)C(=O)[C@H](Cc1ccccc1)NC(=O)[C@@H]1CCCN1C(=O)OC(C)(C)C)C(C)C)C(=O)NCc1ccccn1`, the IC50 on Cathepsin D is 6300 nM; on Pepsin A it was 6800 nM.
On Renin, `CC[C@H](C)[C@H](NC(=O)[C@@H](NC[C@H](CC(C)C)NC(=O)[C@H](Cc1c[nH]cn1)N(C)C(=O)[C@H](Cc1ccccc1)NC(=O)[C@@H]1CCCN1C(=O)OC(C)(C)C)C(C)C)C(=O)NCc1ccccn1` returned an IC50 of 68 nM.
The same measure, in the same setting: in the case of `CC[C@H](C)[C@H](NC(=O)[C@@H](NC[C@H](CC(C)C)NC(=O)[C@H](Cc1c[nH]cn1)N(C)C(=O)[C@H](Cc1ccccc1)NC(=O)OC(C)(C)C)C(C)C)C(=O)NCc1ccccn1` it was 450 nM.
On Renin, `CC[C@H](C)[C@H](NC(=O)[C@@H](C[C@H](O)[C@H](CC(C)C)NC(=O)[C@H](Cc1c[nH]cn1)N(C)C(=O)[C@H](Cc1ccccc1)NC(=O)OC(C)(C)C)C(C)C)C(=O)NCc1ccccn1` had an IC50 of 0.65 nM.
Molecule `CCC(C)C(NC(=O)CC(O)C(CC(C)C)NC(=O)C(Cc1cnc[nH]1)N(C)C(=O)C(Cc1ccccc1)NC(=O)OC(C)(C)C)C(=O)NCc1ccccn1` (stereo not drawn) showed an IC50 on Renin of 120 nM. This IC50 lies about 180-fold higher than the previous one.
For `CC[C@H](C)[C@H](NC(=O)C[C@H](O)[C@H](CC(C)C)NC(=O)[C@H](Cc1ccccc1)NC(=O)[C@H](Cc1ccccc1)NC(=O)OC(C)(C)C)C(=O)NCc1ccccn1` (Boc-FF[Sta]I-{NHCH2(2-pyridyl)}), inhibition against Renin was half-maximal at 24 nM (IC50).
`CC[C@H](C)[C@H](NC(=O)C[C@H](O)[C@H](CC(C)C)NC(=O)[C@H](Cc1ccccc1)N(C)C(=O)[C@H](Cc1ccccc1)NC(=O)OC(C)(C)C)C(=O)NCc1ccccn1` (Boc-F[NMeF][Sta]I-{NHCH2(2-pyridyl)}) registered an IC50 against Renin of 100 nM. This IC50 lies about 4.2-fold higher than the previous one.
As for `CC[C@H](C)[C@H](NC(=O)C[C@H](O)[C@H](CC(C)C)NC(=O)[C@](C)(Cc1ccccc1)NC(=O)[C@H](Cc1ccccc1)NC(=O)OC(C)(C)C)C(=O)NCc1ccccn1` (Boc-F[αMeF][Sta]I-{NHCH2(2-pyridyl)}), on Renin, the IC50 is > 10000 nM.
As for `CC[C@H](C)[C@H](NC(=O)C[C@H](O)[C@H](CC(C)C)NC(=O)[C@H](Cc1c[nH]cn1)N(C)C(=O)[C@H](Cc1ccccc1)NC(=O)[C@@H]1CCCN1C(=O)OC(C)(C)C)C(=O)NCc1ccccn1` (Boc-PF[NMeH][Sta]I-{NHCH2(2-pyridyl)}), the midpoint of inhibition against Renin, the IC50, lay at 190 nM.
The same measure, in the same setting: next, `CC[C@H](C)[C@H](NC(=O)C[C@H](O)[C@H](CC(C)C)NC(=O)[C@H](Cc1ccccc1)NC(=O)[C@H](Cc1ccccc1)N(C)C(=O)OC(C)(C)C)C(=O)NCc1ccccn1` (Boc-[NMeF]F[Sta]I-{NHCH2(2-pyridyl)}): 340 nM; `CC[C@H](C)[C@H](NC(=O)C[C@H](O)[C@H](CC(C)C)NC(=O)[C@H](Cc1c[nH]cn1)NC(=O)[C@H](Cc1ccccc1)N(C)C(=O)OC(C)(C)C)C(=O)NCc1ccccn1` (Boc-[NMeF]H[Sta]I-{NHCH2(2-pyridyl)}): 720 nM; `CC[C@H](C)[C@H](NC(=O)C[C@H](O)[C@H](CC(C)C)NC(=O)[C@H](Cc1ccccc1)NC(=O)C(C)(Cc1ccccc1)NC(=O)OC(C)(C)C)C(=O)NCc1ccccn1` (stereo partly drawn) (Boc-[ξαMeF]F[Sta]I-{NHCH2(2-pyridyl)}): 6800 nM.
